Data as given in PMC10753860 (European journal of medicinal chemistry, 2023).
pEC50: −log10 of the molar value.

Experiments:
[1] = system: HBV replication in AML12HBV10 cells; test: Antiviral dot blot hybridization assay of HBV DNA in AML12HBV10 cells; assay type: cell-based, hepatitis B virus (mouse hepatocyte-derived cell line)
[2] = system: HBV capsid assembly and pgRNA encapsidation in AML12HBV10 cells; test: Mode of action study in AML12HBV10 cells; assay type: cell-based, hepatitis B virus (mouse hepatocyte-derived cell line); settings: 2 days, ETV 1 μM; for amount of total viral RNA / amount of core protein / amount of encapsidated pgRNA / viral DNA replication intermediates: 17 or 18 1 or 5 μM; for amount of total viral RNA / amount of encapsidated pgRNA: Northern blot; for amount of core protein: Western blot; for amount of encapsidated pgRNA / viral DNA replication intermediates: Bay 41-4109 2 μM, DVR-23 5 μM; for viral DNA replication intermediates: Southern blot
Summary of the method: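 Mouse hepatocyte-derived AML12HBV10 cells carry a tetracycline-inducible, envelope-deficient HBV genome. They were seeded in 24-well plates, kept with tet (negative control) or without it for 24 h, then DMSO- or compound-treated for 48 h. Read-outs: total RNA and encapsidated pgRNA by Northern blot (rRNA loading); Cp by Western blot with antibody to its C-terminal 14 residues (β-actin loading); capsids and core DNA by native agarose particle gel.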

[3] = system: HBV replication in AML12HBV10 cells; settings: HBV AML12HBV10 cell line; cited from earlier work

In the case of O=C(Nc1ccc(F)c(Cl)c1)N1CCCc2ccccc21 [Compound 27, N-(3-chloro-4-fluorophenyl)-3,4-dihydroquinoline-1(2H)-carboxamide], the “reduction of activity relative to 17” value ([1]; AML12HBV10 cells, replacement of 4-N with CH2) was 3 fold.

With O=C(Nc1ccc(F)c(Cl)c1)N1c2ccccc2NCC1c1ccccc1 (stereo not drawn) [Compound 74, N-(3-chloro-4-fluorophenyl)-2-phenyl-3,4-dihydroquinoxaline-1(2H)-carboxamide] the “anti-HBV activity (in words)” value ([1]; AML12HBV10 cells) was “sub-micromolar activity”.

For O=C(Nc1ccc(F)c(C(F)F)c1)N1CCNc2ccccc21 [Compound 35, N-(3-(difluoromethyl)-4-fluorophenyl)-3,4-dihydroquinoxaline-1(2H)-carboxamide], the “anti-HBV activity (in words)” value ([1]; AML12HBV10 cells) was “improved the potencies”.

With O=C(Nc1ccc(F)c(Cl)c1)N1CCN(C(=O)Nc2cc(Cl)c(F)cc2F)c2ccccc21 [Compound 96, N^1-(5-chloro-2,4-difluorophenyl)-N^4-(3-chloro-4-fluorophenyl)-2,3-dihydroquinoxaline-1,4-dicarboxamide] the “anti-HBV activity (in words)” value ([1]; AML12HBV10 cells) was “sub-micromolar activities”.

In the case of O=C(Nc1ccc(F)c(Cl)c1)N1CCNc2ccccc21 [Compound 17, N-(3-chloro-4-fluorophenyl)-3,4-dihydroquinoxaline-1(2H)-carboxamide], the “amount of total viral RNA” value [2] was “did not alter”, the “amount of core protein” value [2] was “did not alter” and the “amount of encapsidated pgRNA” value [2] was “drastically reduced”. The “viral DNA replication intermediates” value [2] was “drastically reduced”.

With O=C(Cc1ccc(F)c(Cl)c1)N1CCNc2ccccc21 [Compound 45, 2-(3-chloro-4-fluorophenyl)-1-(3,4-dihydroquinoxalin-1(2H)-yl)ethanone] the “anti-HBV activity (in words)” value ([1]; AML12HBV10 cells) was “loss of activity”.

In the case of O=C1CN(C(=O)Nc2ccc(F)c(Cl)c2)c2ccccc2N1 [Compound 29, N-(3-chloro-4-fluorophenyl)-3-oxo-3,4-dihydroquinoxaline-1(2H)-carboxamide], the “anti-HBV activity (in words)” value ([1]; AML12HBV10 cells) was “inactive”.

For O=C(Nc1ccc(F)c(Cl)c1)N1CC(CN2CCC(F)(F)CC2)N(C(=O)Nc2ccc(F)c(Cl)c2)c2ccccc21 (stereo not drawn) [Compound 98, N^1,N^4-bis(3-chloro-4-fluorophenyl)-2-((4,4-difluoropiperidin-1-yl)methyl)-2,3-dihydroquinoxaline-1,4-dicarboxamide], the “anti-HBV activity (in words)” value ([1]; AML12HBV10 cells) was “did not help to improve the activity significantly”.

In the case of N#Cc1cc(NC(=O)N2c3ccccc3NCC2CN2CCC(F)(F)CC2)ccc1F (stereo not drawn) [Compound 86, N-(3-cyano-4-fluorophenyl)-2-((4,4-difluoropiperidin-1-yl)methyl)-3,4-dihydroquinoxaline-1(2H)-carboxamide], the pEC50 ([1]; Hepatitis B virus, AML12HBV10, in Mus musculus) was roughly 7.00.

With NC1CCN(C(=O)Nc2ccc(F)c(Cl)c2)c2ccccc21 (stereo not drawn) [Compound 28, 4-Amino-N-(3-chloro-4-fluorophenyl)-3,4-dihydroquinoline-1(2H)-carboxamide] the “anti-HBV activity (in words)” value ([1]; AML12HBV10 cells) was “no activity was observed”.

With CC1(C)CCN(CC2CNc3ccccc3N2C(=O)Nc2ccc(F)c(Cl)c2)CC1 (stereo not drawn) [Compound 76, N-(3-chloro-4-fluorophenyl)-2-((4,4-dimethylpiperidin-1-yl)methyl)-3,4-dihydroquinoxaline-1(2H)-carboxamide] the “anti-HBV activity (in words)” value ([1]; AML12HBV10 cells) was “loss of activity”.

For COC(=O)C1=C(C)NC(c2ncc(F)cc2F)=N[C@H]1c1ccc(F)cc1Cl [Bay 41-4109], the “amount of encapsidated pgRNA” value [2] was “significantly reduced” and the “viral DNA replication intermediates” value [2] was “viral DNA replication was inhibited”.

With O=C(Nc1ccc(F)c(Cl)c1)N1c2ccccc2NCC1CN1CCOCC1 (stereo not drawn) [Compound 71, N-(3-chloro-4-fluorophenyl)-2-(morpholinomethyl)-3,4-dihydroquinoxaline-1(2H)-carboxamide] the “anti-HBV activity (in words)” value ([1]; AML12HBV10 cells) was “reduced the activity significantly”.

For O=C(Nc1ccc(F)c(Cl)c1)C1CCNc2ccccc21 (stereo not drawn) [Compound 23, N-(3-chloro-4-fluorophenyl)-1,2,3,4-tetrahydroquinoline-4-carboxamide], the “anti-HBV activity (in words)” value ([1]; AML12HBV10 cells) was “loss of activity”.

For O=C(Nc1ccc(F)c(Cl)c1)N1CC(CN2CCC(F)(F)C2)N(C(=O)Nc2ccc(F)c(Cl)c2)c2ccccc21 (stereo not drawn) [Compound 97, N^1,N4-bis(3-chloro-4-fluorophenyl)-2-((3,3-difluoropyrrolidin-1-yl)methyl)-2,3-dihydroquinoxaline-1,4-dicarboxamide], the “anti-HBV activity (in words)” value ([1]; AML12HBV10 cells) was “did not help to improve the activity significantly”.

For O=C(Nc1ccc(F)c(C(F)(F)F)c1)N1c2ccccc2NCC1CN1CCC(F)(F)CC1 (stereo not drawn) [Compound 87, 2-((4,4-difluoropiperidin-1-yl)methyl)-N-(4-fluoro-3-(trifluoromethyl)phenyl)-3,4-dihydroquinoxaline-1(2H)-carboxamide], the “anti-HBV activity (in words)” value ([1]; AML12HBV10 cells) was “moderate sub-micromolar”.

With O=C(NCc1cccc(Cl)c1)N1CCNc2ccccc21 [Compound 44, N-(3-chlorobenzyl)-3,4-dihydroquinoxaline-1(2H)-carboxamide] the “anti-HBV activity (in words)” value ([1]; AML12HBV10 cells) was “reduced the activity”.

In the case of O=C(Nc1ccc(F)c(Cl)c1)c1cccc2c1OCCO2 [38017 (8)], the “EC50 (in words)” value [3] is given as “sub-micromolar”.

In the case of O=C(Nc1ccc(F)c(Cl)c1)N1CCCCc2ccccc21 [Compound 32, N-(3-chloro-4-fluorophenyl)-2,3,4,5-tetrahydro-1H-benzo[b]azepine-1-carboxamide], the “anti-HBV activity (in words)” value ([1]; AML12HBV10 cells) was “diminished the activity”.

With O=C(Nc1cccc(Cl)c1)N1c2ccccc2NCC1CN1CCC(F)(F)CC1 (stereo not drawn) [Compound 89, N-(3-chlorophenyl)-2-((4,4-difluoropiperidin-1-yl)methyl)-3,4-dihydroquinoxaline-1(2H)-carboxamide] the “anti-HBV activity (in words)” value ([1]; AML12HBV10 cells) was “moderate sub-micromolar”.

In the case of O=C(Nc1ccc(F)c(Cl)c1)N1CCN(C(=O)Nc2ccc(F)c(Cl)c2)c2ccccc21 [Compound 18, N^1,N^4-bis(3-chloro-4-fluorophenyl)-2,3-dihydroquinoxaline-1,4-dicarboxamide], the “amount of total viral RNA” value [2] was “did not alter”, the “amount of core protein” value [2] was “did not alter” and the “amount of encapsidated pgRNA” value [2] was “drastically reduced”. The “viral DNA replication intermediates” value [2] was “drastically reduced”.

In the case of O=C(Nc1ccc(F)c(Cl)c1)N1CCN[C@H]2CCCC[C@H]21 (relative stereo) [Compound 34, Cis-N-(3-chloro-4-fluorophenyl)octahydroquinoxaline-1(2H)-carboxamide], the “anti-HBV activity (in words)” value ([1]; AML12HBV10 cells) was “loss of activity”.

In the case of C=C1[C@H](CO)[C@@H](O)C[C@@H]1n1cnc2c(=O)[nH]c(N)nc21 [ETV, Entecavir], the “amount of total viral RNA” value [2] was “did not alter”, the “amount of core protein” value [2] was “did not alter” and the “amount of encapsidated pgRNA” value [2] was “did not alter”. For the same compound, the “viral DNA replication intermediates” value [2] was “drastically reduced” and the “amount of capsid-associated viral DNA” value ([2]; particle gel assay) was “drastically reduced”.

For O=S(=O)(Nc1ccc(F)c(Cl)c1)N1CCNc2ccccc21 [Compound 26, N-(3-chloro-4-fluorophenyl)-3,4-dihydroquinoxaline-1(2H)-sulfonamide], the “anti-HBV activity (in words)” value ([1]; AML12HBV10 cells) was “loss of activity”.

With O=C(Nc1cc(F)c(F)c(F)c1)N1CCN(C(=O)Nc2ccc(F)c(Cl)c2)c2ccccc21 [Compound 95, N^1-(3-chloro-4-fluorophenyl)-N^4-(3,4,5-trifluorophenyl)-2,3-dihydroquinoxaline-1,4-dicarboxamide] the “anti-HBV activity (in words)” value ([1]; AML12HBV10 cells) was “sub-micromolar activities”.

In the case of CCC(C)NS(=O)(=O)c1ccc(F)c(C(=O)Nc2ccc(F)c(F)c2)c1 (stereo not drawn) [DVR-23], the “amount of encapsidated pgRNA” value [2] was “significantly reduced” and the “viral DNA replication intermediates” value [2] was “viral DNA replication was inhibited”.

For O=C(Nc1ccc(F)c(Cl)c1)N1CCc2ccccc21 [Compound 30, N-(3-chloro-4-fluorophenyl)indoline-1-carboxamide], the “anti-HBV activity (in words)” value ([1]; AML12HBV10 cells) was “maintained activity”.
